Calls of active or inactive are those of the source. The calls are words filed in the database; no cut-off is given here.

The test system of experiment [1] is PC-3. Description: Cell cycle arrest in human PC3 cells assessed as accumulation at G2/M phase at 0.05 uM incubated for 24 hrs by propidium iodide staining based FACS assay (reference value: 14%). The experiment is classed as functional. The procedure, abridged: (§1)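 PC-3 cells in RPMI-1640 with 10% FBS at 37 °C and 5% CO2. Cells were plated at 1.0×10^5 cells/mL and pre-incubated 24 h, then treated. They were collected by centrifugation, fixed in 70% ethanol overnight at 4 °C, resuspended in PBS with RNase A and propidium iodide, and analysed by flow cytometry for phase distribution against untreated control.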
For orientation: Flow cytometry measures light scatter and fluorescence of single cells or particles in a stream.

The species entered for experiment [2] is Sus scrofa. Description: Inhibition of porcine brain tubulin polymerization at 3 uM incubated for 80 mins by fluorescence based spectrophotometry. The procedure, abridged:
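Fluorescence-based kit assay. Tubulin (10 mg/mL) in buffer 1 with tubulin glycerol buffer and GTP (100 mM stock) was incubated with compound at 3 µM, with DMSO as vehicle control, at 37 °C for 80 min. Polymerization was followed as the fluorescence increase, read every minute at 360 nm excitation and 460 nm emission.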

Experiment [3] relates to PC-3. Description: Cytotoxicity against human PC3 cells assessed as reduction in cell viability incubated for 48 hrs by SRB assay. The class given is functional, cell-based. To be noted: PC-3, 48 h. The method in brief:
(§2)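 SRB colorimetric antiproliferative assay. Cells were grown in RPMI-1640 with 10% heat-inactivated FBS and penicillin/streptomycin at 37 °C and 5% CO2, and compound-exposed for 48 h. IC50 is the concentration causing 50% inhibition of cell viability, given as mean ± SD of three determinations.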
On the technique in general: In SRB staining, fixed cells bind dye roughly in proportion to their protein.

Experiment [4] concerns PC-3. Description: Cell cycle arrest in human PC3 cells assessed as accumulation at G0/G1 phase at 0.05 uM incubated for 24 hrs by propidium iodide staining based FACS assay (reference value: 62.5%). The class given is functional. The method in brief:
as §1

A further experiment concerns HeLa. Description: Cytotoxicity against human HeLa cells assessed as reduction in cell viability incubated for 48 hrs by SRB assay. The class given is functional, cell-based. The procedure, abridged:
as §2

For experiment [5], the system named is PC-3. Description: Cell cycle arrest in human PC3 cells assessed as accumulation at S phase at 0.05 uM incubated for 24 hrs by propidium iodide staining based FACS assay (reference value: 23.5%). The class given is functional. The procedure, abridged: as §1
Experiment [6] concerns PC-3. Description: Cell cycle arrest in human PC3 cells assessed as accumulation at G2/M phase at 0.5 uM incubated for 24 hrs by propidium iodide staining based FACS assay (reference value: 14%). The class given is functional. The method in brief:
as §1

For experiment [7], the species on record is Sus scrofa. Description: (§3) Inhibition of porcine brain tubulin polymerization incubated for 80 mins by fluorescence based spectrophotometry. The method in brief: (§4)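 Cell-free fluorescence kit assay. Tubulin (10 mg/mL) in buffer 1 with tubulin glycerol buffer and GTP (100 mM stock) was exposed to compound or DMSO for 80 min at 37 °C. Fluorescence (ex 360 nm, em 460 nm) was read each minute. IC50 was derived from five concentrations: 3, 5, 10, 20 and 40 μM.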

Experiment [8] in a line: as §3. Also on record: species or system Sus scrofa. The procedure, abridged: as §4
For experiment [9], the species on record is Homo sapiens. Description: Inhibition of tubulin polymerization in human PC3 cells assessed as disruption of microtubule network at 0.02 uM incubated for 48 hrs by immunohistochemistry. To be noted: 1 uM, in the assay text read “at 1 uM” for “at 0.02 uM”. The experiment is classed as cell-based. The procedure, abridged:
(§5)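 PC-3 cells were treated for 48 h, then fixed with 4% paraformaldehyde for 30 min and permeabilized with 0.1% Triton X-100 at 4 °C in the dark for 30 min. After blocking in PBS with 5% BSA, cells took anti-α-tubulin (1:500) overnight at 4 °C, then TRITC goat anti-rabbit IgG (1:500) for 1 h at RT. Nuclei were DAPI-stained and imaged by fluorescence microscopy at 20×.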

Experiment [10] relates to PC-3. Description: Cell cycle arrest in human PC3 cells assessed as accumulation at S phase at 0.5 uM incubated for 24 hrs by propidium iodide staining based FACS assay (reference value: 23.5%). The experiment is classed as functional. The method in brief:
as §1

The subject of experiment [11] is PC-3. Description: Cell cycle arrest in human PC3 cells assessed as accumulation at S phase at 1 uM incubated for 24 hrs by propidium iodide staining based FACS assay (reference value: 23.5%). The class given is functional. The method in brief: as §1
For experiment [12], the species on record is Homo sapiens. Description: Inhibition of tubulin polymerization in human PC3 cells assessed as disruption of microtubule network at 1 uM incubated for 48 hrs by immunohistochemistry. The class given is cell-based. The procedure, abridged:
as §5

Experiment [13] deals with PC-3. Description: Cell cycle arrest in human PC3 cells assessed as accumulation at G2/M phase at 1 uM incubated for 24 hrs by propidium iodide staining based FACS assay (reference value: 14%). The experiment is classed as functional. The procedure, abridged: as §1
Experiment [14] has as its system PC-3. Description: Cell cycle arrest in human PC3 cells assessed as accumulation at G0/G1 phase at 0.5 uM incubated for 24 hrs by propidium iodide staining based FACS assay (reference value: 62.5%). The class given is functional. The procedure, abridged:
as §1

Experiment [15] deals with PC-3. Description: Cell cycle arrest in human PC3 cells assessed as accumulation at G0/G1 phase at 1 uM incubated for 24 hrs by propidium iodide staining based FACS assay (reference value: 62.5%). The experiment is classed as functional. The method in brief: as §1

Consider `COc1ccc(/C=C\c2cc(OC)c(OC)c(OC)c2)cc1O` [COMBRETASTATIN A4], for which the values for the Activity with PC-3 [1], with PC-3 [4] and in the experiment with PC-3 [5] were 71.9%, 6.8% and 21.3%, respectively. The inhibition entry in the experiment filed under Sus scrofa [2] is “Active”. The IC50 in the experiment with PC-3 [3] came to 7 nM; with HeLa it was 530 nM.

Take `COc1ccc(C2(c3cc(OC)c(OC)c(OC)c3)CC(c3ccc(Cl)cc3)=NO2)cc1O` (stereo not drawn): the Activity with PC-3 [6] is given as 63.5%; in the experiment with PC-3 [10], 13.3%; in the experiment with PC-3 [11], 8.8%; in the experiment with PC-3 [13], 84.5%; in the experiment on PC-3 [14], 23.2%; with PC-3 [15], 6.7%. In addition, in the experiment listed under Sus scrofa [7], the inhibition entry is “Dose-dependent effect”. For the same compound, the IC50 in [8] came out at 30700 nM; in the experiment with PC-3 [3] it was 470 nM; in the experiment on HeLa it was 3290 nM. The inhibition result in the experiment filed under Homo sapiens [9] and in the experiment filed under Homo sapiens [12] was “Active” each time.

The IC50 is the point on the concentration scale where inhibition reaches its midpoint.

(Values after ChEMBL document CHEMBL4043172, “Constructing novel dihydrofuran and dihydroisoxazole analogues of isocombretastatin-4 as tubulin polymerization inhibitors through [3+2] reactions” (Bioorg Med Chem, 2017).)
